Laboratory results as given in ChEMBL document CHEMBL4834419 (J Med Chem, 2021).

Legend:
[1] = target: T1, Peroxisome proliferator-activated receptor alpha (Homo sapiens) (UniProt Q07869); assay: Agonist activity against human PPARalpha in human HEK293T cells co-expressing pFR/pRL-Luc assessed as receptor activation at 10 uM incubated for 14 to 16 hrs by hybrid reporter gene assay relative to bexarotene; format: cell-based; settings: filed as agonist, time 14-16 hrs
T1 sequence (whole entry): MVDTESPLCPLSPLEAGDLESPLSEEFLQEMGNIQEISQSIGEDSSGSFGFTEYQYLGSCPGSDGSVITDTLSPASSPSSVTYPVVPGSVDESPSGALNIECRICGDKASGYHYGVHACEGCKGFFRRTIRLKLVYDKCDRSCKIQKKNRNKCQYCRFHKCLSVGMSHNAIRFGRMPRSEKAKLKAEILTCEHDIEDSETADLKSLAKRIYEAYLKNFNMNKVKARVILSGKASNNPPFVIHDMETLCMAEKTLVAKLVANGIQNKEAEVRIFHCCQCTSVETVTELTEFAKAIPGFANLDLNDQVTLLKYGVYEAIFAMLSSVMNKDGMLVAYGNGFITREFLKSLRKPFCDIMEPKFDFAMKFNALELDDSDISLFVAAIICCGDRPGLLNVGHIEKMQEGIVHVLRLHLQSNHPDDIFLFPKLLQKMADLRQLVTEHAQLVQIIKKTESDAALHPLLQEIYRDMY
Outline: (§1)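 Gal4 hybrid reporter assay in HEK293T cells, seeded 24 h before transfection (Lipofectamine LTX, Opti-MEM) with pFR-Luc, pRL-SV40 and pFA-CMV plasmid carrying the hinge region and LBD of the human receptor. After 5 h, compound added in 0.1% DMSO, with 0.1% DMSO alone as untreated control. Dual-Glo luciferase read after 14−16 h; firefly/renilla normalized; duplicates, ≥2 independent experiments.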

[2] = target: T2, Retinoic acid receptor alpha (Homo sapiens) (UniProt P10276); assay: Agonist activity against human RARalpha in human HEK293T cells co-expressing pFR/pRL-Luc assessed as receptor activation at 10 uM incubated for 14 to 16 hrs by hybrid reporter gene assay relative to bexarotene; format: cell-based; settings: filed as agonist, time 14-16 hrs; outline: as §1
T2 sequence (whole entry): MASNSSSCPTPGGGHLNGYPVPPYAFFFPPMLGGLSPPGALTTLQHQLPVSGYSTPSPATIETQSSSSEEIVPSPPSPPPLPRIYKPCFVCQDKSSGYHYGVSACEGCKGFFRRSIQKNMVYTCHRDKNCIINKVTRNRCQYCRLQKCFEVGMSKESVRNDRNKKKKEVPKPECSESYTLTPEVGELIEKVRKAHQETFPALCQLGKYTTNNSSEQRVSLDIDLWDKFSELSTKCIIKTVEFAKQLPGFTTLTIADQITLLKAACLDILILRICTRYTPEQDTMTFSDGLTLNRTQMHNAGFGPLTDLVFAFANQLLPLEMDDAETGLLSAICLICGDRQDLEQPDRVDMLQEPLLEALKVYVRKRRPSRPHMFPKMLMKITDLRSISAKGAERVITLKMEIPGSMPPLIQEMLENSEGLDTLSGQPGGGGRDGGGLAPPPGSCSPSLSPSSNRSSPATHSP

[3] = target: T3, Oxysterols receptor LXR-beta (Homo sapiens) (UniProt P55055); assay: Agonist activity against human LXRbeta in human HEK293T cells co-expressing pFR/pRL-Luc assessed as receptor activation at 10 uM incubated for 14 to 16 hrs by hybrid reporter gene assay relative to bexarotene; format: cell-based; settings: filed as agonist, time 14-16 hrs; outline: as §1
T3 sequence (whole entry): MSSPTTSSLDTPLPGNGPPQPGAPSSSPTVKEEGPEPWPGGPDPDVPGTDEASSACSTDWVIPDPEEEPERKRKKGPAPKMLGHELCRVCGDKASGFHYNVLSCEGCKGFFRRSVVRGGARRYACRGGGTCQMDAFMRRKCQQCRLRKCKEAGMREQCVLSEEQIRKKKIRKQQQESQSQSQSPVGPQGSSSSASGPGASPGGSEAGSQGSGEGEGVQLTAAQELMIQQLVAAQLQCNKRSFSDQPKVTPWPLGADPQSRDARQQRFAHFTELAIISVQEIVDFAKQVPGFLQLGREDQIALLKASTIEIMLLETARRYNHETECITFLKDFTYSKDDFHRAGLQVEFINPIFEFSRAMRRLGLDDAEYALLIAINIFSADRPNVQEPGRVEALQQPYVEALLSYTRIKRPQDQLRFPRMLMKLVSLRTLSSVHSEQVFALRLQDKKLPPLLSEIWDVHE

[4] = target: T4, Nuclear receptor subfamily 1 group I member 3 (Homo sapiens, UniProt Q14994); assay: Agonist activity against human CAR in human HEK293T cells co-expressing pFR/pRL-Luc assessed as receptor activation at 10 uM incubated for 14 to 16 hrs by hybrid reporter gene assay relative to bexarotene; format: cell-based; settings: time 14-16 hrs; outline: as §1
T4 sequence (Q14994 whole entry): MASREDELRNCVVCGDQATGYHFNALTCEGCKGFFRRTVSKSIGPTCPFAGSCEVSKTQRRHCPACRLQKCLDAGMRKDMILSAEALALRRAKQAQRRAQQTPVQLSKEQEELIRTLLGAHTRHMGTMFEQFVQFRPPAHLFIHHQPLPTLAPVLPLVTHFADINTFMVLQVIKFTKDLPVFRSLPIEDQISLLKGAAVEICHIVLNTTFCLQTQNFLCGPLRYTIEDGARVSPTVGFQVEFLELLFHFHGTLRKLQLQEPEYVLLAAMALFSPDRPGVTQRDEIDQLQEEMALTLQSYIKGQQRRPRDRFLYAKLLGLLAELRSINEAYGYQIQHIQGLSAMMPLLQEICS

[5] = Metabolic stability in Sprague-Dawley rat liver microsomes assessed as compound degradation at 10 uM incubated for 60 min by HPLC analysis; format: ADME; settings: 1 h
Outline: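 Compound at 10 μM final in 0.1 M phosphate, pH 7.4, was preincubated 5 min at 37 °C with an NADPH-regenerating system. Sprague-Dawley rat liver microsomes were then added. Reactions were stopped with ice-cold methanol at 0, 15, 30 and 60 min and remaining compound quantified by HPLC against an external calibration. Controls: no NADPH, heat-inactivated microsomes. Three independent experiments.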

[6] = Plasma concentration in mouse at 10 mg/kg, po measure after 3 hrs; format: ADME, organism-based
Outline: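 Mice, n = 3, received a single oral dose of 10 mg/kg in water with 1% hydroxypropyl methylcellulose/Tween 80 (99:1). Tail-vein blood was drawn at 30 and 60 min and tissue collected at 3 h. Compound was quantified by LC−MS and PK derived by noncompartmental analysis.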

For `O=C(O)CCCc1cc(-c2cc(Cl)cc(Cl)c2)n(-c2ccccc2)n1`, the Activity [1] was 2%, the Activity [2] was 1% and the Activity [3] was 2%. For the same compound, the Activity [4] was 5%, the Stabilty [5] was “Stable” and the concentration at 3 h [6] was 35000 ng/mL.
